Laboratory results from ChEMBL document CHEMBL1914406, “Inhibitory effect of novel 5-O-acyl juglones on mammalian DNA polymerase activity, cancer cell growth and inflammatory response” (Bioorg Med Chem, 2011).
Activity calls are given as the source filed them. The calls are words filed in the database; no cut-off is given here.

System: Nucleic Acid
Assay: Binding affinity to DNA assessed as thermal transition of DNA relative to control
Format: nucleic-acid assay
Conditions: not given
For `CC/C=C\C/C=C\C/C=C\CCCCCCCC(=O)Oc1cccc2c1C(=O)C=CC2=O`, the Activity was “inactive”.
With `CC(=O)Oc1cccc2c1C(=O)C=CC2=O` the Activity was “inactive”.
For `CCCCCCCCCCCCCCCCCC(=O)Oc1cccc2c1C(=O)C=CC2=O`, the Activity was “inactive”.

System: HCT-116
Assay: Cytotoxicity against human HCT116 cells at 100 uM by WST-1 assay
Format: functional, cell-based
Conditions: not given
Outline: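 HCT116 colon carcinoma cells (ATCC) grown in McCoy's 5A with 10% FBS, penicillin and streptomycin, 37 °C, 5% CO2. Plated at 1 × 10⁴ cells/well together with compound, which was diluted from a 10 mM DMSO stock into medium (final 0.5% DMSO). Incubated 24 h. Viability read by WST-1, expressed relative to untreated cells.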
In the case of `O=C1C=CC(=O)c2c(O)cccc21` [JUGLONE], the Activity is reported as “Active”.

System: RAW264.7
Assay: Antiinflammatory activity in mouse RAW264.7 cells assessed as inhibition of LPS-induced TNFalpha secretion at 5 uM treated 30 mins before LPS challenge measured after 24 hrs by ELISA
Format: functional, cell-based
Conditions: not given
Outline: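 RAW264.7 cells in MEM with 4.5 g/L glucose, 10% FCS, 5 mM L-glutamine, at 37 °C in 5% CO2. Seeded at 5 × 10⁴ cells/well and grown 24 h. Compound (final 1 and 5 µM) given 30 min before 100 ng/mL LPS. After 24 h, TNF-α in the medium measured by ELISA, relative to the no-compound value (100%). Mean ± SE, n = 4.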
For `O=C1C=CC(=O)c2c(O)cccc21` [JUGLONE], the Activity was “Active”.

System: RAW264.7
Assay: Cytotoxicity against mouse RAW264.7 cells at 5 uM
Format: cell-based
Conditions: raw264.7, 5 µM
For `CC/C=C\C/C=C\C/C=C\CCCCCCCC(=O)Oc1cccc2c1C(=O)C=CC2=O`, the Activity was “Non-toxic”.
With `CC(=O)Oc1cccc2c1C(=O)C=CC2=O` the Activity was “Non-toxic”.
In the case of `CCCCCCCCCCCCCCCCCC(=O)Oc1cccc2c1C(=O)C=CC2=O`, the Activity is reported as “Non-toxic”.
In the case of `O=C1C=CC(=O)c2c(O)cccc21` [JUGLONE], the Activity is reported as “Non-toxic”.

System: not listed separately
Assay: Cytotoxicity against mouse RAW264.7 cells
Format: cell-based
Conditions: read-out: LD50 (the source's name)
`CC/C=C\C/C=C\C/C=C\CCCCCCCC(=O)Oc1cccc2c1C(=O)C=CC2=O` gave a CC50 of over 10 µM.
With `CC(=O)Oc1cccc2c1C(=O)C=CC2=O` the CC50 was over 10 µM.
`CCCCCCCCCCCCCCCCCC(=O)Oc1cccc2c1C(=O)C=CC2=O` showed a CC50 of over 10 µM.

System: Mus musculus
Assay: Antiinflammatory activity in mouse assessed as inhibition of TPA-induced mouse ear edema at 500 ug/ear administered 30 mins before TPA challenge measured after 7 hrs relative to untreated control
Format: functional, organism-based
Conditions: not given
Outline: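 Compound (500 µg) applied to one mouse ear; 30 min later TPA (0.5 µg) applied to both ears. Edema scored after 7 h and expressed as percentage of edema. Mean ± SE, n = 6.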
In the case of `CC/C=C\C/C=C\C/C=C\CCCCCCCC(=O)Oc1cccc2c1C(=O)C=CC2=O`, the Activity is reported as “Active”.
With `CC(=O)Oc1cccc2c1C(=O)C=CC2=O` the Activity was “Active”.
In the case of `CCCCCCCCCCCCCCCCCC(=O)Oc1cccc2c1C(=O)C=CC2=O`, the Activity is reported as “Active”.
In the case of `O=C1C=CC(=O)c2c(O)cccc21` [JUGLONE], the Activity is reported as “Active”.

Target: T1, DNA polymerase lambda (Homo sapiens) (UniProt Q9UGP5)
T1 sequence (whole entry): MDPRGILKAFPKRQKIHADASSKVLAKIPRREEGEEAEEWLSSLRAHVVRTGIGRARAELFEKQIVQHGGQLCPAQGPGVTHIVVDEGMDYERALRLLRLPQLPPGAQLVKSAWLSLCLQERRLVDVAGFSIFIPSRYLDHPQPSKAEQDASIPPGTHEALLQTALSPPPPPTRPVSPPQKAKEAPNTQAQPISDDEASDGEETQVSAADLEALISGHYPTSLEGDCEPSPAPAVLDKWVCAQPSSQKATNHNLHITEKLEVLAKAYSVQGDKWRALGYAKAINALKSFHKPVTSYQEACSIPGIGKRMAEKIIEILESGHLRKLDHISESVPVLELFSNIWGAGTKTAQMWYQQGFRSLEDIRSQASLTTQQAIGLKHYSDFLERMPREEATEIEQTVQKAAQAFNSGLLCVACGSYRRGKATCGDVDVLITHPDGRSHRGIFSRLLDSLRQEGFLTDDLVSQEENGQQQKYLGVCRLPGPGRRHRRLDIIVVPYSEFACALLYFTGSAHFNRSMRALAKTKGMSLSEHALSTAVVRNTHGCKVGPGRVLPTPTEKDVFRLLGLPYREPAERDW
Assay: Inhibition of recombinant His-tagged human DNA polymerase lambda using poly(dA)/oligo(dT)18 (A/T = 2/1) and dTTP as the DNA template-primer and nucleotide substrate at 10 uM after 60 mins
Conditions: not given
Outline: (§1)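 Compound in DMSO, sonicated 30 s. Premixed 0 °C, 10 min with enzyme (0.05 units) in 50 mM Tris-HCl pH 7.5, 1 mM DTT, 50% glycerol, 0.1 mM EDTA, then added to standard reaction mixture. Template-primers: poly(dA)/oligo(dT)18 (2/1) for pols, oligo(dT)18 for TdT, poly(rA)/oligo(dT)18 for HIV-1 RT, with [3H]dTTP. 60 min at 37 °C (Taq 74 °C). Activity relative to no-inhibitor control; mean ± SE of three experiments.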
In the case of `CC/C=C\C/C=C\C/C=C\CCCCCCCC(=O)Oc1cccc2c1C(=O)C=CC2=O`, the inhibition is reported as “Active”.
In the case of `CC(=O)Oc1cccc2c1C(=O)C=CC2=O`, the inhibition is reported as “Active”.
In the case of `CCCCCCCCCCCCCCCCCC(=O)Oc1cccc2c1C(=O)C=CC2=O`, the inhibition is reported as “Active”.
In the case of `O=C1C=CC(=O)c2c(O)cccc21` [JUGLONE], the inhibition is reported as “Active”.

Organism: Bos taurus
Assay: Inhibition of calf DNA polymerase alpha using poly(dA)/oligo(dT)18 (A/T = 2/1) and dTTP as the DNA template-primer and nucleotide substrate at 10 uM after 60 mins
Conditions: not given
Outline: as §1
In the case of `CC/C=C\C/C=C\C/C=C\CCCCCCCC(=O)Oc1cccc2c1C(=O)C=CC2=O`, the inhibition is reported as “Active”.
In the case of `CC(=O)Oc1cccc2c1C(=O)C=CC2=O`, the inhibition is reported as “Active”.
For `CCCCCCCCCCCCCCCCCC(=O)Oc1cccc2c1C(=O)C=CC2=O`, the inhibition was “Active”.
With `O=C1C=CC(=O)c2c(O)cccc21` [JUGLONE] the inhibition was “Active”.

Organism: Homo sapiens
Assay: Inhibition of histidine-tagged human DNA polymerase gamma using poly(dA)/oligo(dT)18 (A/T = 2/1) and dTTP as the DNA template-primer and nucleotide substrate at 10 uM after 60 mins
Conditions: not given
Outline: as §1
For `CC/C=C\C/C=C\C/C=C\CCCCCCCC(=O)Oc1cccc2c1C(=O)C=CC2=O`, the inhibition was “Active”.
In the case of `CC(=O)Oc1cccc2c1C(=O)C=CC2=O`, the inhibition is reported as “Active”.
In the case of `CCCCCCCCCCCCCCCCCC(=O)Oc1cccc2c1C(=O)C=CC2=O`, the inhibition is reported as “Active”.
For `O=C1C=CC(=O)c2c(O)cccc21` [JUGLONE], the inhibition was “Active”.

Target: T2, DNA polymerase kappa (Homo sapiens) (UniProt Q9UBT6)
T2 sequence (whole entry): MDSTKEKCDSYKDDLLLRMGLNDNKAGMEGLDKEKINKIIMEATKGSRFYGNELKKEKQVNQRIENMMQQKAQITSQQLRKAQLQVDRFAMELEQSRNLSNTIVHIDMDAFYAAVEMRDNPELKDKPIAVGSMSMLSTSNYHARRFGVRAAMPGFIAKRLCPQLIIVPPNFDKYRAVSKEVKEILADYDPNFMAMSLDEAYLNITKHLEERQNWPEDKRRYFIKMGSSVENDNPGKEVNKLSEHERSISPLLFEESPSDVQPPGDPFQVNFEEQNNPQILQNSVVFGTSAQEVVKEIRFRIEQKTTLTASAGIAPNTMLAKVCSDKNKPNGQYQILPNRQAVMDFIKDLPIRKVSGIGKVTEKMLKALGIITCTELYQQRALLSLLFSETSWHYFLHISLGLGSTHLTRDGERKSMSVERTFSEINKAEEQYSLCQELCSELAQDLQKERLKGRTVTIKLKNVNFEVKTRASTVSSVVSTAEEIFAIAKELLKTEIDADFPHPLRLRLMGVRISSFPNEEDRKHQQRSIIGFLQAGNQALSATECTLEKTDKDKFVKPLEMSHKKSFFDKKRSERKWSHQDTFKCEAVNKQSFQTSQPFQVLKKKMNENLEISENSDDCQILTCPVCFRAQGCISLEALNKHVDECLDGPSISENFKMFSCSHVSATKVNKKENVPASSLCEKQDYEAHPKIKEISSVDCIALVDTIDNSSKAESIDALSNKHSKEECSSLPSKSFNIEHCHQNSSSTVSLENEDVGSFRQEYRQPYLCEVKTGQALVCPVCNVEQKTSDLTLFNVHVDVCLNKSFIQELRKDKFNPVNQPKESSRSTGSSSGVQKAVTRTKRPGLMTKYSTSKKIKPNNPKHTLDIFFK
Assay: Inhibition of C-terminal His6-tagged human DNA polymerase kappa (amino acids 1 to 560) using poly(dA)/oligo(dT)18 (A/T = 2/1) and dTTP as the DNA template-primer and nucleotide substrate at 10 uM after 60 mins
Conditions: not given
With `CC/C=C\C/C=C\C/C=C\CCCCCCCC(=O)Oc1cccc2c1C(=O)C=CC2=O` the inhibition was “Active”.
In the case of `CC(=O)Oc1cccc2c1C(=O)C=CC2=O`, the inhibition is reported as “Active”.
For `CCCCCCCCCCCCCCCCCC(=O)Oc1cccc2c1C(=O)C=CC2=O`, the inhibition was “Active”.
For `O=C1C=CC(=O)c2c(O)cccc21` [JUGLONE], the inhibition was “Active”.

Organism: Bos taurus
Assay: Inhibition of calf DNA polymerase alpha using bovine deoxyribonuclease 1-treated DNA and dNTP as the DNA template-primer and nucleotide substrate at 10 uM after 60 mins
Conditions: not given
For `CC/C=C\C/C=C\C/C=C\CCCCCCCC(=O)Oc1cccc2c1C(=O)C=CC2=O`, the inhibition was “Active”.
In the case of `CC(=O)Oc1cccc2c1C(=O)C=CC2=O`, the inhibition is reported as “Active”.
With `CCCCCCCCCCCCCCCCCC(=O)Oc1cccc2c1C(=O)C=CC2=O` the inhibition was “Active”.
For `O=C1C=CC(=O)c2c(O)cccc21` [JUGLONE], the inhibition was “Active”.

Organism: Homo sapiens
Assay: Inhibition of histidine-tagged human DNA polymerase gamma using bovine deoxyribonuclease 1-treated DNA and dNTP as the DNA template-primer and nucleotide substrate at 10 uM after 60 mins
Conditions: not given
With `CC/C=C\C/C=C\C/C=C\CCCCCCCC(=O)Oc1cccc2c1C(=O)C=CC2=O` the inhibition was “Active”.
In the case of `CC(=O)Oc1cccc2c1C(=O)C=CC2=O`, the inhibition is reported as “Active”.
With `CCCCCCCCCCCCCCCCCC(=O)Oc1cccc2c1C(=O)C=CC2=O` the inhibition was “Active”.
With `O=C1C=CC(=O)c2c(O)cccc21` [JUGLONE] the inhibition was “Active”.

Target: T2, DNA polymerase kappa (Homo sapiens)
Assay: Inhibition of C-terminal His6-tagged human DNA polymerase kappa (amino acids 1 to 560) using bovine deoxyribonuclease 1-treated DNA and dNTP as the DNA template-primer and nucleotide substrate at 10 uM after 60 mins
Conditions: not given
With `CC/C=C\C/C=C\C/C=C\CCCCCCCC(=O)Oc1cccc2c1C(=O)C=CC2=O` the inhibition was “Active”.
With `CC(=O)Oc1cccc2c1C(=O)C=CC2=O` the inhibition was “Active”.
For `CCCCCCCCCCCCCCCCCC(=O)Oc1cccc2c1C(=O)C=CC2=O`, the inhibition was “Active”.
In the case of `O=C1C=CC(=O)c2c(O)cccc21` [JUGLONE], the inhibition is reported as “Active”.

Target: T1, DNA polymerase lambda (Homo sapiens)
Assay: Inhibition of recombinant His-tagged human DNA polymerase lambda using bovine deoxyribonuclease 1-treated DNA and dNTP as the DNA template-primer and nucleotide substrate at 10 uM after 60 mins
Conditions: not given
For `CC/C=C\C/C=C\C/C=C\CCCCCCCC(=O)Oc1cccc2c1C(=O)C=CC2=O`, the inhibition was “Active”.
With `CC(=O)Oc1cccc2c1C(=O)C=CC2=O` the inhibition was “Active”.
In the case of `CCCCCCCCCCCCCCCCCC(=O)Oc1cccc2c1C(=O)C=CC2=O`, the inhibition is reported as “Active”.
For `O=C1C=CC(=O)c2c(O)cccc21` [JUGLONE], the inhibition was “Active”.
